CHT allo act: human CHT allosteric activation; Q9GZV3; CHT-expressing cells, membrane potential dye, choline EC20; active compounds read high; LV-AA mutant CHT in HEK293 cells; B-score at 10 µM; 310,000 compounds, 0.49% hits; AID 488977;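 active = initial fluorescence not abnormally high and integrated response B-score, plate-corrected, over 3 SD above library mean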
Target sequence (Q9GZV3 whole entry, looked up): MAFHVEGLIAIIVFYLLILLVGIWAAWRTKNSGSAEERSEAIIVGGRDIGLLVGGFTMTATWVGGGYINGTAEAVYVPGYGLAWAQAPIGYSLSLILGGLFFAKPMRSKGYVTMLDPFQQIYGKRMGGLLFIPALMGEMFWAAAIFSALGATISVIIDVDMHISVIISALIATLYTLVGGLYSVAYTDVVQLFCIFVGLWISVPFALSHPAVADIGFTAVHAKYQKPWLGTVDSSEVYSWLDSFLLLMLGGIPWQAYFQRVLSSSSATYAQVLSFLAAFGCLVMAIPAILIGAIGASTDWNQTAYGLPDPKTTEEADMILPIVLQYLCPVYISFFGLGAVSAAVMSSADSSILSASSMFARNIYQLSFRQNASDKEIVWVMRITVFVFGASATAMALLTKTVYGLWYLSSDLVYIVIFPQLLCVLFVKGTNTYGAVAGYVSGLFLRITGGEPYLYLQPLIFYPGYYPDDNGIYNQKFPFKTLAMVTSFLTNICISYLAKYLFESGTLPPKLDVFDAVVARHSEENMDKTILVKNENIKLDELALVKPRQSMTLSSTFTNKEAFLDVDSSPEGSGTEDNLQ
TNAP act hiacc: activators of human TNAP at high phosphate acceptor concentration | purified TNAP, CDP-star luminescence, 1 M DEA, 30 min; active compounds read high; 0 = EDTA background, 1 = DMSO-only activity | activation factor at 20 µM | 200,000 tested, under 10 active | AID 1136;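 active = activation factor at least 2 at 20 µM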
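Test system – human TNAP · Doses – 20 µM single point · Incubation – 30 min, room temperature · Signal – luminescent substrate turnover signal · Read-out basis – activation factor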
TNAP inh hiacc: blocks human TNAP under high phosphate acceptor concentration | 200,000 compounds, 0.03% hits | purified TNAP, CDP-star luminescence, 1 M DEA | P05186 | inhibition, % at 20 µM;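 active = over 50% inhibition of tissue-nonspecific alkaline phosphatase at 20 µM in the single-dose screen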;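 also: plate controls were DMSO wells for no effect and EDTA-quenched wells as full inhibition for full effect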
ABCB6 inh 2: inhibitors of human ABC transporter ABCB6. AID 602162. fluorescence ratio to DMSO, % at 10 µM. 360,000 compounds, 0.19% hits. K562-ABCB6 porphyrin accumulation, flow cytometry, 1 h; active compounds read low;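 active = fluorescence ratio to DMSO below 75%, the collection mean minus 3 SD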;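 also: signal is porphyrin accumulated inside mitochondria; 100% equals median channel fluorescence of DMSO control wells; lower ratio means ABCB6 inhibition with less porphyrin fluorescence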
CHT inh: inhibitors of human choline transporter CHT. Q9GZV3. B-score at 10 µM. 310,000 compounds, 0.86% hits. CHT-expressing cells, membrane potential dye, choline response; active compounds read low;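 active = B-score over 3 SD under the library average, and starting fluorescence ratio not unusually high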;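 also: choline stimulus applied at its EC90 after an EC20 pre-addition; B-score computed on integrated fluorescence ratio after choline addition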
TNAP inh noacc: blocks human TNAP activity with no phosphate acceptor present | inhibition, % at 20 µM | 200,000 compounds, 0.26% hits | purified TNAP, CDP-star luminescence, 30 min | P05186;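 active = tissue-nonspecific alkaline phosphatase inhibition above about 50% at 20 µM in the single-dose screen, limit read from the data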;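 also: 0% = DMSO negative control and 100% = EDTA positive control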
CHT block conf: confirmation of human choline transporter CHT inhibitors; shares compounds with CHT inh; CHT-expressing cells, choline membrane potential dye; LV-to-AA substituted CHT, HEK293 cells; CHT activity remaining % of control (active compounds read low), % at 10 µM; 2,400 compounds, 70% hits; AID 493221;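 active = choline transporter activity left, mean of duplicates at 10 µM, below buffer-only control mean minus 3 SD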;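 also: depolarization triggered by choline at its EC90 following an EC20 pre-addition; 0% = hemicholinium-3 full block and 100% = buffer-only control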
HEK293 CHT ctr: activity in parental HEK293 cells lacking CHT; shares compounds with CHT inh; membrane potential dye, choline response; active = decrease or increase beyond buffer ±3SD; membrane potential ratio readout (active if shifted either direction beyond buffer ±3SD; no single direction) at 10 µM; 2,400 compounds, 4% hits; AID 493222;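 also: parental cells lack the transporter so any hit is non-specific; ratio is peak minus trough fluorescence over baseline after EC90 choline challenge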
* = called active by the depositor; i = inactive; · = no result given. Rows were chosen to be rich in hits. Some 1.4% of all compounds tested hit in one or more screens of this group.

SMILES	CHT allo act	TNAP act hiacc	TNAP inh hiacc	ABCB6 inh 2	CHT inh	TNAP inh noacc	CHT block conf	HEK293 CHT ctr
CCC(C)Nc1nc(Cl)nc(N(C#N)CN2C(=O)c3ccccc3S2(=O)=O)n1 (configuration not stated)	i	1	1	106	i	-1	·	·
CN1CCN(C(=S)Nc2ccc(S(N)(=O)=O)cc2)CC1	i	1.1	-6	97	i	-6	·	·
CCOc1c(Cl)cc(/C=C/C(=O)N(CC)CC(=O)NCc2cccs2)cc1OC	i	·	·	93	-7.6*	·	i	i
O=C(NCc1ccccc1Cl)C(=O)c1cn(CC(=O)N2CCOCC2)c2ccccc12	i	·	·	99	i	·	·	·
CN1CCc2c1nc1ccccc1c2N=C1CCCN1Cc1ccccc1	i	1.1	-10	95	i	-10	·	·
CSCCC(NC(=O)c1ccco1)C(=O)NC1CCCCCC1 (configuration not stated)	i	·	·	103	i	·	·	·
Cc1c(Cl)cccc1NCC(=O)NN=C1CCCC1	i	1	-1	102	-5.1*	-5	48%*	i
Oc1ccc(/C=N/n2c(-c3ccccc3)n[nH]c2=S)cc1Br	i	·	·	100	-6*	·	54%*	i
CC(NC(=O)c1ccc(Br)cc1)c1ccc2c(c1)CCCC2 (configuration not stated)	i	1	-1	94	-9.7*	0	i	i
O=c1c(O)c(-c2ccccc2)oc2cc(O)ccc12	·	·	·	97	·	·	·	·
CC1CCCCN1C(=O)COc1ccccc1F (configuration not stated)	i	1.1	-7	100	i	-7	·	·
CC(C)=CCN1CCN(Cc2nc(-c3ccc(F)cc3)cs2)CC1CCO (configuration not stated)	i	·	·	95	-5.4*	·	i	i
C[n+]1ccccc1/C=C/c1ccccc1Cl	i	·	·	104	i	·	·	·
Cc1cc(C)nc(SCc2cc(=O)c(OC(=O)c3ccc(Br)o3)co2)n1	i	1	-1	95	-8.2*	-2	14%*	i
COc1ccc(C2Nc3ccccc3NC3=C2C(=O)CC(C)(C)C3)cc1OC (configuration not stated)	i	·	·	99	i	·	·	·
c1ccc(CC2CCN(C3=Nc4cccc5cccc3c45)CC2)cc1	i	1	-2	93	i	2	·	·
CC(=O)Nc1c2c3c(cccc3n(C)c1=O)C(=O)c1ccccc1-2	i	1	1	98	-5.9*	-5	45%*	2.4*
CC(C)c1ccc(/C=C(\NC(=O)c2ccccc2)C(=O)NCCCn2ccnc2)cc1	i	·	·	111	-8.2*	·	23%*	i
O=C(OCC(=O)N1CCc2ccccc21)c1ccc(Cl)nc1	i	1	-2	101	i	-9	·	·
Cc1cc(SCC(=O)N/N=C/c2ccc(O)c(O)c2)nc2ccccc12	i	·	·	94	i	·	·	·
N#CC12CCCCC1CC1CCCCC1(C#N)N2CCO (configuration not stated)	i	1.1	-7	93	-5.7*	-16	i	i
CC(C)(C)N/N=C/c1cc(Cl)cc([N+](=O)[O-])c1O	i	0.8	16	101	-5.8*	22	59%*	i
COc1ccc(C(=O)NCC(=O)N2CCN(C(=O)c3ccco3)CC2)cc1[N+](=O)[O-]	·	·	·	105	·	·	·	·
Oc1ccccc1C1CC(c2cccs2)=NC(c2cccc(Br)c2)N1 (configuration not stated)	i	0.9	12	102	i	-5	·	·
COc1ccc(CNC(=O)COC(=O)CC2CCCC2)cc1	i	1	-4	102	-5.4*	7	i	i
SMILES	CHT allo act	TNAP act hiacc	TNAP inh hiacc	ABCB6 inh 2	CHT inh	TNAP inh noacc	CHT block conf	HEK293 CHT ctr
CC(C)c1ccc(S(=O)(=O)/N=C2\C=C(NS(=O)(=O)c3ccccc3)C(=O)c3ccccc32)cc1	i	·	·	99	-10*	·	39%*	i
Cc1ccccc1-c1cc2nc(Oc3ccc4c(c3)OCO4)n(C)c(=O)c2s1	·	·	·	89	·	·	·	·
O=C(O)c1ccc(C2SCC(=O)N2Cc2ccccc2)cc1 (configuration not stated)	i	1	-3	106	i	-15	·	·
C=CCn1c(CSc2nc3ccccc3s2)nnc1SCC(=O)NCc1ccccc1	i	1	-3	96	-5.6*	8	62%*	i
Cc1nc(C(F)(F)F)ccc1C(=O)N1CCC1(C)C(=O)NS(=O)(=O)c1ccc(C#N)cc1 (configuration not stated)	·	·	·	98	·	·	·	·
Cn1c(=O)c2c(nc(N3CCc4ccccc4C3)n2Cc2ccccc2F)n(C)c1=O	i	1	-2	95	i	-10	·	·
CC(C)Oc1ccc(-c2nc(NCC3CCCO3)c3ccccc3n2)cc1 (configuration not stated)	i	·	·	104	i	·	·	·
Cc1cccc(C)c1NC(=O)N1CCC(n2cnc3ccccc32)CC1	i	1	-5	97	i	-6	·	·
Fc1ccc(-c2nc3c(-c4ccc(F)cc4)cnn3cc2CCN2CCOCC2)cc1	i	1	-4	94	-6.6*	-5	59%*	i
CCOC(=O)c1cnc2c(OC)cccc2c1Nc1ccc2c(c1)OCCO2	i	1	1	99	i	-9	·	·
O=C(C[n+]1cc(Br)cc2ccccc21)c1ccc(Br)cc1	i	·	·	138	-5.7*	·	30%*	i
O=C(N/N=C/c1ccccc1C(=O)O)c1cc(-c2ccc3c4c(cccc24)CC3)n[nH]1	i	1	-2	98	i	74*	·	·
COc1cccc(C2/C(=C(\O)c3ccc4c(c3)OCCO4)C(=O)C(=O)N2c2nnc(C)s2)c1 (configuration not stated)	i	·	·	99	-5.7*	·	i	i
CC(C)(C)c1ccc(CC(=O)N2CCC2(C)C(=O)O)cc1 (configuration not stated)	·	·	·	95	·	·	·	·
O=C(Nc1ccccc1)N1CCCC(c2nc(-c3ccc(F)cc3)no2)C1 (configuration not stated)	i	1	-5	93	-5.9*	-13	i	i
CCOC(=O)c1c(NC(=O)C2C3C=CC(C3)C2C(=O)O)sc2c1CCC(CC)C2 (configuration not stated)	i	1	-4	98	-5*	-10	27%*	i
CS(=O)(=O)N(CC(O)Cn1c2ccccc2c2ccccc21)c1ccccc1 (configuration not stated)	i	1.1	-6	103	i	-7	i	i
CCc1nn(CCCC(=O)N2CCc3ccccc3C2)c(=O)c2cc3occc3n12	i	1.1	-9	94	-5.7*	-4	58%*	-9*
CCN1CCN(c2cc(C)c3cc(NC(=S)N4CCC5(CC4)OCCO5)ccc3n2)CC1	i	1	-4	96	-5*	-17	40%*	i

Bioassay records from PubChem.
